{"data": "Measurements of several laboratories", "ACSL4": "Long-chain-fatty-acid--CoA ligase 4 (ACSL4, Homo sapiens, UniProt O60488)", "CDK7 with cyclin H": "Cyclin-dependent kinase 7, with cyclin H (CDK7, Homo sapiens, UniProt P50613)", "HDAC6": "Protein deacetylase HDAC6 (HDAC6, Homo sapiens, UniProt Q9UBN7)", "SLCO2B1": "Solute carrier organic anion transporter family member 2B1 (SLCO2B1, Homo sapiens, UniProt O94956)", "CES1": "Liver carboxylesterase 1 (CES1, Homo sapiens, UniProt P23141)", "note": "Compare with care: the assays were run in different laboratories."}
{"Structure (SMILES)": "Cc1c(C)c2c(c(C)c1O)CCC(C)(COc1ccc(CC3SC(=O)NC3=O)cc1)O2 (stereo not shown)", "target": "ACSL4", "observed": "enzyme activity", "action": "inhibitor", "IC50 [nM]": 26300}
{"Structure (SMILES)": "CNS(=O)(=O)c1ccc(Nc2ncc(C(F)(F)F)c([C@H]3CC[C@](C)(O)CC3)n2)c(C)c1", "target": "CDK7 with cyclin H", "observed": "enzyme activity", "action": "inhibitor", "technique": "radiometric", "IC50 [nM]": 2130}
{"Structure (SMILES)": "CN(CCOc1ccccc1)c1ccccn1", "target": "ACSL4", "observed": "enzyme activity", "action": "inhibitor", "IC50 [nM]": "> 50000"}
{"Structure (SMILES)": "CN(C)C(=O)c1cc2cnc(Nc3ccc(-c4cccc5c(=O)cc(N6CCOCC6)oc45)cc3)nc2n1C1CCCC1", "target": "CDK7 with cyclin H", "observed": "enzyme activity", "action": "inhibitor", "IC50 [nM]": "> 10000"}
{"Structure (SMILES)": "O=C1CCC(N2C(=O)c3cccc(NCC(=O)OCCCCc4cn(CCCCCCN5CCc6c(c7ccccc7n6Cc6ccc(C(=O)NO)cc6)C5)nn4)c3C2=O)C(=O)N1 (stereo not shown)", "target": "HDAC6", "observed": "enzyme activity", "action": "inhibitor", "technique": "fluorescence", "IC50 [nM]": 47}
{"Structure (SMILES)": "CCc1oc2cc(F)ccc2c1C(=O)c1cc(Br)c(O)c(Br)c1", "target": "SLCO2B1", "observed": "transporter uptake", "action": "inhibitor", "technique": "radiometric", "IC50 [nM]": 749}
{"Structure (SMILES)": "O=C1CCC(c2ccc(OCC(=O)OCCCCc3cn(CCCCCCN4CCc5c(c6ccccc6n5Cc5ccc(C(=O)NO)cc5)C4)nn3)cc2)C(=O)N1 (stereo not shown)", "target": "HDAC6", "observed": "enzyme activity", "action": "inhibitor", "technique": "fluorescence", "IC50 [nM]": 49}
{"Structure (SMILES)": "COC(=O)/C=C/c1ccc(OCCN(C)C(=O)c2ccccc2)cc1", "target": "Long-chain-fatty-acid--CoA ligase 4 (ACSL4, Homo sapiens, UniProt O60488, Q302M)", "observed": "enzyme activity", "action": "inhibitor", "IC50 [nM]": 7100}
{"Structure (SMILES)": "CCC(CC)COC(=O)[C@H](C)N[P@](=O)(OC[C@H]1O[C@@](C#N)(c2ccc3c(N)ncnn23)[C@H](O)[C@@H]1O)Oc1ccccc1", "target": "CES1", "observed": "enzyme activity", "action": "inhibitor", "technique": "absorbance", "IC50 [nM]": 36200}
{"Structure (SMILES)": "O=C(NO)c1ccc(Cn2cnc3c(Nc4cccc([N+](=O)[O-])c4)ncnc32)cc1", "target": "HDAC6", "observed": "enzyme activity", "action": "inhibitor", "technique": "fluorescence", "IC50 [nM]": "< 2"}
{"Structure (SMILES)": "COC(=O)CCc1ccc(OCCN(C)c2ccccc2)cc1", "target": "ACSL4", "observed": "enzyme activity", "action": "inhibitor", "IC50 [nM]": 8500}
{"Structure (SMILES)": "CN1CCC(CNc2ccc3ncc(-c4cccc(OC(F)(F)F)c4)n3n2)CC1", "target": "5-hydroxytryptamine receptor 1B (HTR1B, Homo sapiens, UniProt P28222)", "observed": "cAMP", "action": "agonist", "IC50 [nM]": 95}
{"Structure (SMILES)": "CN(CCOc1ccc(CC2SC(=O)NC2=O)cc1)c1ccccc1 (stereo not shown)", "target": "ACSL4", "observed": "enzyme activity", "action": "inhibitor", "IC50 [nM]": 400}
{"Structure (SMILES)": "O=C(COc1ccc(C2CCC(=O)NC2=O)cc1)NCCCCCCN1CCc2c(c3ccccc3n2Cc2ccc(C(=O)NO)cc2)C1 (stereo not shown)", "target": "HDAC6", "observed": "enzyme activity", "action": "inhibitor", "technique": "fluorescence", "IC50 [nM]": 25}
{"Structure (SMILES)": "COC(=O)c1cc(OC)c2c(c1-c1c(C(=O)OC)cc(OC)c3c1OCO3)OCO2", "target": "CES1", "observed": "enzyme activity", "action": "inhibitor", "IC50 [nM]": 11400}
{"Structure (SMILES)": "COc1ccc(N(Cc2csc(-c3ccc(Br)cc3)n2)C(=O)CCCCCC(=O)NO)cc1", "target": "HDAC6", "observed": "enzyme activity", "action": "inhibitor", "IC50 [nM]": 3.2}
{"Structure (SMILES)": "COC(=O)CCCc1ccc(OCCN(C)c2ccccc2)cc1", "target": "ACSL4", "observed": "enzyme activity", "action": "inhibitor", "IC50 [nM]": "> 50000"}
{"Structure (SMILES)": "CCc1oc2ccccc2c1C(=O)c1cc(Br)c(O)c(Br)c1", "target": "SLCO2B1", "observed": "transporter uptake", "action": "inhibitor", "technique": "radiometric", "IC50 [nM]": 209}
{"Structure (SMILES)": "N=C(N)c1ccc(OCCCCCOc2ccc(C(=N)N)cc2)cc1", "target": "Prothrombin (F2, Homo sapiens, UniProt P00734)", "observed": "enzyme activity", "action": "inhibitor", "technique": "absorbance", "IC50 [nM]": "> 100000"}
{"Structure (SMILES)": "CNS(=O)(=O)c1ccc(Nc2ncc3cc(Cl)c(=O)n(C4CCCC4)c3n2)c(C)c1", "target": "CDK7 with cyclin H", "observed": "enzyme activity", "action": "inhibitor", "technique": "radiometric", "IC50 [nM]": 1600}
{"Structure (SMILES)": "O=C(NO)c1ccc(CN2CCN(c3cccc4cc(S(=O)(=O)c5cccc(F)c5)cnc34)CC2)c(F)c1", "target": "HDAC6", "observed": "enzyme activity", "action": "inhibitor", "technique": "fluorescence", "IC50 [nM]": 540}
{"Structure (SMILES)": "COc1ccc(N(Cc2nc(-c3ccc(F)cc3)cs2)C(=O)CCCCCC(=O)NO)cc1", "target": "HDAC6", "observed": "enzyme activity", "action": "inhibitor", "IC50 [nM]": 3.5}
{"Structure (SMILES)": "CN(CCOc1ccc(CC2SC(=O)NC2=O)cc1)c1ccccn1 (stereo not shown)", "target": "ACSL4", "observed": "enzyme activity", "action": "inhibitor", "IC50 [nM]": 1100}
{"Structure (SMILES)": "O=C(NO)c1ccc(Cn2cnc3c(Nc4ccc(F)c(Cl)c4)ncnc32)cc1", "target": "HDAC6", "observed": "enzyme activity", "action": "inhibitor", "technique": "fluorescence", "IC50 [nM]": 6.17}
{"Structure (SMILES)": "CNS(=O)(=O)c1ccc(Nc2ncc(C(F)(F)F)c(N3CCCC(C)(O)C3)n2)c(C)c1 (stereo not shown)", "target": "CDK7 with cyclin H", "observed": "enzyme activity", "action": "inhibitor", "technique": "radiometric", "IC50 [nM]": 2510}
